Out of some 330,000 compounds screened, about 1,100 (0.33%) were called active.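 How the source made its calls: active means versus positive control, 20 µM dose yields 30% or more activation; inactive means the rest.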 This excerpt belongs to a sample that is enriched for actives.

This experiment can be described thus: IRE1-XBP1 pathway stimulators – cell-based, CHO-XBP1 luciferase reporter, luminescence, uHTS, primary screen (AID 463104).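 Further: 100% = tunicamycin at 10 µg/mL and 0% = DMSO only wells.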 Particulars: IRE1-XBP1 UPR activation, at 20 µM, active compounds read high, percent of tunicamycin response, DMSO as zero. An outline of the steps: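 Assay system: IRE1-XBP1 luciferase reporter CHO line. Input: 1000 cells/well. Buffer or medium: F12 with 10% serum. Doses: 20 µM, 1% DMSO. Times: overnight seeding at 37 °C, 6 h compound treatment at 37 °C. Technique: Steady-Glo luciferase glow luminescence, 10 min after reagent addition.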
On the technique in general: A reporter such as luciferase makes a cellular process visible.
With `O=C(COC(=O)c1ccccn1)Nc1cccc2ccccc12`, the activation is -3.78% (inactive).

For `CCOC(=O)/C=C/CN(C(=O)OC(C)(C)C)S(=O)(=O)N1CC=CC1`, the activation is -0.55% (inactive).

Turning to `Cc1ccc(Nc2nc(N)nc(CN3CCN(Cc4ccccc4)CC3)n2)cc1Cl`, the activation is 3.65% (inactive).

For `COc1ccc(Nc2cc(C)nc(-n3nc(C)cc3C)n2)cc1`, the activation was 121% (active).

Regarding `CCOC(=O)N1CCN(C(=O)c2n[nH]c(=O)c3ccccc23)CC1`, the activation is -2.8% (inactive).

For `Cc1cc(NC(=O)CSc2nc3ccccc3n2CC(C)C)no1`, the activation was -4.54% (inactive).

On to `CCN1C(=NCCc2cccnc2)N[C@@H](c2ccccc2)[C@H](C(=O)OC)[C@H]1C`, for which the activation was 0.09% (inactive).

Consider `O=C(NCc1ccccc1Cl)NC(=O)c1csc([N+](=O)[O-])c1`, for which the activation was -1.89% (inactive).

Consider `COCCCNc1nc2c(-c3cccc(C)c3)nnn2c2ccc(Cl)cc12`, for which the activation is 26.4% (inactive).

As for `CCCCC(O)(CCCC)C(=O)NN(C(=O)CCl)c1ccccc1`, the activation was -0.49% (inactive).

Consider `Cc1ccc(Cc2cnc(NC(=O)/C(C#N)=C/c3ccc(-c4cccc([N+](=O)[O-])c4)o3)s2)cc1`, for which the activation was 131% (active).

Consider `Nc1ccc(OCC(O)C[n+]2ccc(CCS(=O)(=O)[O-])cc2)cc1` (configuration not stated), for which the activation was -2.33% (inactive).

For the compound `Cc1ccc(NC(=O)c2ccc(Oc3ncccn3)cc2)cc1`, the activation is 0.13% (inactive).

In the case of `CCCc1nc2ccccc2c(=O)n1/N=C/c1ccc(O)c(O)c1`, the activation is 40.8% (active).

Regarding `Nc1nc(NCC2CCCO2)nc(Nc2ccccc2F)c1[N+](=O)[O-]` (configuration not stated), the activation was 1.61% (inactive).

Consider `COC(=O)C1=C(O)/C(=C/c2ccc(OCC(=O)Nc3ccccc3)cc2)N=C1C`, for which the activation was -5.1% (inactive).

On to `CC(=O)Nc1ccc(Nc2nc3c(S(=O)(=O)c4ccc(C)c(C)c4)nnn3c3ccccc23)cc1`, for which the activation was 3.91% (inactive).

In the case of `COC(=O)c1sccc1NC(=O)COc1ccc(Cl)cc1`, the activation was -0.33% (inactive).

`Cc1cc(NC(=O)CSc2nnc(-c3ccco3)n2N)no1`: the activation was 1.89% (inactive).

In the case of `Cc1ccc(OCC(=O)Nc2ccc(C(=O)O)cc2NC(=O)COc2ccc(C)c(C)c2)cc1C`, the activation is -6.86% (inactive).

Turning to `O=C(NC(=S)Nc1ccc2oc(=O)ccc2c1)c1ccc(-c2cccc(Cl)c2Cl)o1`, the activation is 76.8% (active).

Consider `COc1ccccc1N(CC(=O)N/N=C(\C)c1ccccc1O)S(=O)(=O)c1ccc(C)cc1`, for which the activation was -4.87% (inactive).

`CCC1(CC)Cc2ccccc2-c2nc(CCl)[nH]c(=O)c21`: the activation is 45.2% (active).

For `Cc1cccc(OCCCC(=O)Nc2ccc(S(=O)(=O)N3CCCC3)cc2)c1`, the activation was -0.19% (inactive).

On to `O=C(NC1CC1)c1ccc(-c2ccccc2)cc1`, for which the activation is 0.87% (inactive).

As for `Cc1ccnc2nc(C(=O)Nc3nnc(-c4ccccc4)o3)nn12`, the activation was 2.49% (inactive).

For `C=CCO/N=C(\C)c1c(O)c(C)c(-c2ccccc2)n(-c2ccccc2)c1=O`, the activation was -1.96% (inactive).

Take `CCOC(=O)N1CCN(C(=O)Cn2cnc3ccccc3c2=O)CC1`: the activation is -3.17% (inactive).

For `CCOC(=O)c1c(NC(=O)CNC2CCCc3ccccc32)sc(C(N)=O)c1C` (configuration not stated), the activation was 39.6% (active).

With `O=C(NCc1ccc(Cl)cc1)C(=O)NCC1CCCN1S(=O)(=O)c1cccs1` (configuration not stated), the activation was -4.11% (inactive).

For `CC1(C)Cc2ccccc2-c2[nH]c(=S)[nH]c(=O)c21`, the activation is -3.14% (inactive).

Turning to `Cc1ccc(OCC(=O)Nc2ccc(NC(=O)c3cccs3)cc2)c(C)c1`, the activation is 10.1% (inactive).

Turning to `COc1ccccc1N=C(C)C1=C(O)COC1=O`, the activation is 0.65% (inactive).

Take `COc1ccc(C(=O)OCC(=O)N2CC(=O)Nc3ccccc32)cc1Br`: the activation is 0.2% (inactive).

On to `CCOc1ccc(S(=O)(=O)Nc2cccc(C(=O)NCC3(N4CCCCC4)CCCCC3)c2)cc1`, for which the activation was 66.6% (active).

On to `Cc1cc(NC(=O)COc2ccccc2C#N)no1`, for which the activation was 6.89% (inactive).

Turning to `CCn1c(SCC(=O)NNC(=O)c2ccc(OC)cc2)nnc1C(C)C`, the activation is -2.62% (inactive).

As to `COc1ccc(CNC(=O)/C(C#N)=C/c2cccc(OC)c2OC)cc1`, the activation was 36.8% (active).

Consider `COC(=O)Cc1csc(/N=C/c2c(O)n(-c3cccc(C(F)(F)F)c3)c(=O)c3ccccc23)n1`, for which the activation was 46.3% (active).

As to `Cc1csc(NC(=O)C2CCCN2C(=O)OCC(C)C)n1` (configuration not stated), the activation was -2.24% (inactive).

In the case of `O=C(CCCCCn1c(=S)[nH]c2cc3c(cc2c1=O)OCO3)N1CCN(c2ccc(F)cc2)CC1`, the activation was 38.5% (active).

`O=C(COc1ncnc2ccccc12)NC(=O)NCc1ccccc1`: the activation was -0.7% (inactive).

As for `CCOC(=O)N1CCC(O)(c2cc(C)c(C)cc2C)CC1`, the activation is 0.36% (inactive).

Turning to `CC(=O)OCCN(CCCn1c(-c2ccncc2)nc2ccccc21)c1nc(-c2ccc(C)cc2)cs1`, the activation was -1.12% (inactive).

Regarding `COCCNC(=O)c1ccc(Cn2c(SCC(=O)NCC3CCCO3)nc3ccc(Br)cc3c2=O)cc1` (configuration not stated), the activation was -6.18% (inactive).

On to `CC(C)NC(=O)CCCn1c(=S)[nH]c2cc3c(cc2c1=O)OCO3`, for which the activation is 0.7% (inactive).

`COC(=O)Cc1csc(Nc2c(C)n(C)n(-c3ccccc3)c2=O)n1`: the activation is -0.87% (inactive).

Regarding `CCOC(=O)c1c(NC(=O)CCl)sc(C(=O)N(CC)CC)c1C`, the activation was 11.5% (inactive).

Regarding `O=C(NCC1(N2CCCCC2)CCCCC1)c1ccc(NS(=O)(=O)c2ccc(F)cc2)cc1`, the activation was 0.16% (inactive).

`CC(=O)N1CCC(N(C(=O)Nc2ccc(Cl)cc2)C(C)C)CC1`: the activation was 2% (inactive).

With `CC1(C)Cc2ccccc2-c2nc(CN3CCOCC3)[nH]c(=O)c21`, the activation was 2.37% (inactive).

On to `COc1ccc(NC(=O)CN(C)C(=O)/C=C/c2cn(Cc3ccccc3)nc2-c2cccnc2)cc1`, for which the activation was -0.51% (inactive).

Take `COc1ccc(C2CC(=O)Nc3sc(=N)c4c(N)c(C#N)c(N)nc4c32)cc1OC` (configuration not stated): the activation is 2.45% (inactive).

Turning to `CCOc1ccc2nc(Cl)c(C3CC(c4ccccc4)=NN3C(=O)c3cccs3)cc2c1` (configuration not stated), the activation is 51.3% (active).

In the case of `CCOC(=O)COn1c(=O)c(-c2ccc(OCC)cc2)[n+]([O-])c2ccccc21`, the activation was 0.06% (inactive).

For the compound `Cc1noc(C)c1S(=O)(=O)Nc1cc(C(F)(F)F)ccc1N1CCOCC1`, the activation is -0.99% (inactive).

Consider `O=C1CSC2=NCN(c3ccccc3)CN12`, for which the activation is 1.38% (inactive).

The record behind these values is PubChem BioAssay AID463104 (Sanford-Burnham Center for Chemical Genomics, 2010).
